pIC50: −log10 of the molar value.
Test system: Mus musculus
Experiment: Compound was evaluated in vivo for antileukemic activity in B6D2F1 male mice
Type: functional
Conditions: not given
How it was run: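 P388 leukemia model, run essentially per NCI standard protocols: 10⁶ tumor cells injected ip into B6D2F1 male mice on day 0. Drug given ip once daily for 4 days starting day 1; highest dose tested 50 mg/kg per day. Read-out is percent increase in life span (ILS) versus untreated controls, with long-term survivors (>40 days) noted.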

| SMILES | ILS [%] |
| --- | --- |
| COc1cccc2c1C(=O)c1c(O)c3c(c(O)c1C2=O)C[C@@](O)(C(=O)COC(=O)CNC(C)=O)C[C@@H]3OC1CC(NC(=O)C(F)(F)F)C(O)C(C)O1 (some centres undefined) | 105 |
| COc1cccc2c1C(=O)c1c(O)c3c(c(O)c1C2=O)C[C@@](O)(C(=O)COC(=O)C(CCSC)NC(C)=O)C[C@@H]3OC1CC(NC(=O)C(F)(F)F)C(O)C(C)O1 (some centres undefined) | 136 |
| COc1cccc2c1C(=O)c1c(O)c3c(c(O)c1C2=O)C[C@@](O)(C(=O)COC(=O)C(Cc1ccccc1)NC(C)=O)C[C@@H]3OC1CC(NC(=O)C(F)(F)F)C(O)C(C)O1 (some centres undefined) | 173 |
| COc1cccc2c1C(=O)c1c(O)c3c(c(O)c1C2=O)C[C@@](O)(C(=O)COC(=O)C(C)NC(C)=O)C[C@@H]3OC1CC(NC(=O)C(F)(F)F)C(O)C(C)O1 (some centres undefined) | 163 |
| COc1cccc2c1C(=O)c1c(O)c3c(c(O)c1C2=O)C[C@@](O)(C(=O)CO)C[C@@H]3O[C@H]1C[C@H](N)[C@H](O)[C@H](C)O1 [DOXORUBICIN] | 145 |

Test system: CCRF-CEM
Experiment: In vitro antitumor activity in CCRF-CEM culture of human leukemic lymphocytes
Type: functional
Conditions: read-out: ID50 (the source's name)
How it was run: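 CCRF-CEM human leukemic lymphoblasts were grown in suspension in Eagle's MEM with 10% fetal bovine serum and exposed to drug continuously for 48 h. ID50 is the concentration giving 50% reduction in growth relative to untreated control cultures.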

| SMILES | pIC50 |
| --- | --- |
| COc1cccc2c1C(=O)c1c(O)c3c(c(O)c1C2=O)C[C@@](O)(C(=O)COC(=O)C1CCCN1C(C)=O)C[C@@H]3OC1CC(NC(=O)C(F)(F)F)C(O)C(C)O1 (some centres undefined) | 6.52 |
| COc1cccc2c1C(=O)c1c(O)c3c(c(O)c1C2=O)C[C@@](O)(C(=O)COC(=O)CNC(C)=O)C[C@@H]3OC1CC(NC(=O)C(F)(F)F)C(O)C(C)O1 (some centres undefined) | 6.85 |
| COc1cccc2c1C(=O)c1c(O)c3c(c(O)c1C2=O)C[C@@](O)(C(=O)COC(=O)C(CCSC)NC(C)=O)C[C@@H]3OC1CC(NC(=O)C(F)(F)F)C(O)C(C)O1 (some centres undefined) | 6.08 |
| COc1cccc2c1C(=O)c1c(O)c3c(c(O)c1C2=O)C[C@@](O)(C(=O)COC(=O)C(Cc1ccccc1)NC(C)=O)C[C@@H]3OC1CC(NC(=O)C(F)(F)F)C(O)C(C)O1 (some centres undefined) | 7.05 |
| COc1cccc2c1C(=O)c1c(O)c3c(c(O)c1C2=O)C[C@@](O)(C(=O)COC(=O)C(C)NC(C)=O)C[C@@H]3OC1CC(NC(=O)C(F)(F)F)C(O)C(C)O1 (some centres undefined) | 6.82 |
| COc1cccc2c1C(=O)c1c(O)c3c(c(O)c1C2=O)C[C@@](O)(C(=O)CO)C[C@@H]3O[C@H]1C[C@H](N)[C@H](O)[C@H](C)O1 [DOXORUBICIN] | 7.52 |

Next, values leading:

| pIC50 | SMILES |
| --- | --- |
| 6.64 | CCCCC(=O)OCC(=O)[C@]1(O)Cc2c(O)c3c(c(O)c2[C@@H](OC2CC(NC(=O)C(F)(F)F)C(O)C(C)O2)C1)C(=O)c1c(OC)cccc1C3=O (some centres undefined) |
| 6.00 | COc1cccc2c1C(=O)c1c(O)c3c(c(O)c1C2=O)C[C@@](O)(C(=O)COC(=O)CC(NC(C)=O)C(=O)O)C[C@@H]3OC1CC(NC(=O)C(F)(F)F)C(O)C(C)O1 (some centres undefined) |
| 6.92 | COc1cccc2c1C(=O)c1c(O)c3c(c(O)c1C2=O)C[C@@](O)(C(=O)COC(=O)CCC(NC(C)=O)C(N)=O)C[C@@H]3OC1CC(NC(=O)C(F)(F)F)C(O)C(C)O1 (some centres undefined) |
| 6.80 | COc1cccc2c1C(=O)c1c(O)c3c(c(O)c1C2=O)C[C@@](O)(C(=O)COC(=O)CCC(NC(C)=O)C(=O)O)C[C@@H]3OC1CC(NC(=O)C(F)(F)F)C(O)C(C)O1 (some centres undefined) |
| 6.85 | COc1cccc2c1C(=O)c1c(O)c3c(c(O)c1C2=O)C[C@@](O)(C(=O)COC(=O)C(NC(C)=O)C(C)C)C[C@@H]3OC1CC(NC(=O)C(F)(F)F)C(O)C(C)O1 (some centres undefined) |
| 6.92 | COc1cccc2c1C(=O)c1c(O)c3c(c(O)c1C2=O)C[C@@](O)(C(=O)COC(=O)CNC(=O)c1ccccc1)C[C@@H]3OC1CC(NC(=O)C(F)(F)F)C(O)C(C)O1 (some centres undefined) |
| 6.82 | COc1cccc2c1C(=O)c1c(O)c3c(c(O)c1C2=O)C[C@@](O)(C(=O)COC(=O)C(CC(C)C)NC(C)=O)C[C@@H]3OC1CC(NC(=O)C(F)(F)F)C(O)C(C)O1 (some centres undefined) |

Test system: not listed separately
Experiment: % hydrolysis in 60 min
Conditions: not given

| % hydrolysis at 1 h [%] | SMILES |
| --- | --- |
| 4 | COc1cccc2c1C(=O)c1c(O)c3c(c(O)c1C2=O)C[C@@](O)(C(=O)COC(=O)C1CCCN1C(C)=O)C[C@@H]3OC1CC(NC(=O)C(F)(F)F)C(O)C(C)O1 (some centres undefined) |

Test system: not listed separately
Experiment: % hydrolysis in 60 min
Conditions: not given
Remark: another data set of the same source

| % hydrolysis at 1 h [%] | SMILES |
| --- | --- |
| 8 | COc1cccc2c1C(=O)c1c(O)c3c(c(O)c1C2=O)C[C@@](O)(C(=O)COC(=O)C(NC(C)=O)C(C)C)C[C@@H]3OC1CC(NC(=O)C(F)(F)F)C(O)C(C)O1 (some centres undefined) |

Test system: not listed separately
Experiment: Half-life time of the compound
Type: ADME
Conditions: not given

| SMILES | half-life [min] |
| --- | --- |
| COc1cccc2c1C(=O)c1c(O)c3c(c(O)c1C2=O)C[C@@](O)(C(=O)COC(=O)CNC(C)=O)C[C@@H]3OC1CC(NC(=O)C(F)(F)F)C(O)C(C)O1 (some centres undefined) | 10 |
| COc1cccc2c1C(=O)c1c(O)c3c(c(O)c1C2=O)C[C@@](O)(C(=O)COC(=O)C(CCSC)NC(C)=O)C[C@@H]3OC1CC(NC(=O)C(F)(F)F)C(O)C(C)O1 (some centres undefined) | 38 |
| COc1cccc2c1C(=O)c1c(O)c3c(c(O)c1C2=O)C[C@@](O)(C(=O)COC(=O)C(Cc1ccccc1)NC(C)=O)C[C@@H]3OC1CC(NC(=O)C(F)(F)F)C(O)C(C)O1 (some centres undefined) | 14 |
| COc1cccc2c1C(=O)c1c(O)c3c(c(O)c1C2=O)C[C@@](O)(C(=O)COC(=O)C(C)NC(C)=O)C[C@@H]3OC1CC(NC(=O)C(F)(F)F)C(O)C(C)O1 (some centres undefined) | 18 |

The next lines start with the values.

| half-life [min] | SMILES |
| --- | --- |
| 18 | COc1cccc2c1C(=O)c1c(O)c3c(c(O)c1C2=O)C[C@@](O)(C(=O)COC(=O)CC(NC(C)=O)C(=O)O)C[C@@H]3OC1CC(NC(=O)C(F)(F)F)C(O)C(C)O1 (some centres undefined) |
| 24 | COc1cccc2c1C(=O)c1c(O)c3c(c(O)c1C2=O)C[C@@](O)(C(=O)COC(=O)CCC(NC(C)=O)C(N)=O)C[C@@H]3OC1CC(NC(=O)C(F)(F)F)C(O)C(C)O1 (some centres undefined) |
| 16 | COc1cccc2c1C(=O)c1c(O)c3c(c(O)c1C2=O)C[C@@](O)(C(=O)COC(=O)CCC(NC(C)=O)C(=O)O)C[C@@H]3OC1CC(NC(=O)C(F)(F)F)C(O)C(C)O1 (some centres undefined) |
| 3.5 | COc1cccc2c1C(=O)c1c(O)c3c(c(O)c1C2=O)C[C@@](O)(C(=O)COC(=O)CNC(=O)c1ccccc1)C[C@@H]3OC1CC(NC(=O)C(F)(F)F)C(O)C(C)O1 (some centres undefined) |
| 65 | COc1cccc2c1C(=O)c1c(O)c3c(c(O)c1C2=O)C[C@@](O)(C(=O)COC(=O)C(CC(C)C)NC(C)=O)C[C@@H]3OC1CC(NC(=O)C(F)(F)F)C(O)C(C)O1 (some centres undefined) |

From ChEMBL document CHEMBL1123314, “Adriamycin analogues. Preparation and biological evaluation of some N-(trifluoroacetyl)-14-O-[(N-acetylamino)acyl]adriamycin derivatives” (J Med Chem, 1986)
